In ChEMBL document CHEMBL5390262, “Further Studies on the Highly Active Des-C-Ring and Aromatic-D-Ring Analogues of 1α,25-Dihydroxyvitamin D3 (Calcitriol): Refinement of the Side Chain” (J Med Chem, 2023) one finds IC50 and Activity data, which are given here for 5 molecules.

The source made the active and inactive calls. No cut-off for these calls is given here.

The target of one data set is T1, Vitamin D3 receptor (Homo sapiens, UniProt P11473).
T1 sequence (P11473 whole entry): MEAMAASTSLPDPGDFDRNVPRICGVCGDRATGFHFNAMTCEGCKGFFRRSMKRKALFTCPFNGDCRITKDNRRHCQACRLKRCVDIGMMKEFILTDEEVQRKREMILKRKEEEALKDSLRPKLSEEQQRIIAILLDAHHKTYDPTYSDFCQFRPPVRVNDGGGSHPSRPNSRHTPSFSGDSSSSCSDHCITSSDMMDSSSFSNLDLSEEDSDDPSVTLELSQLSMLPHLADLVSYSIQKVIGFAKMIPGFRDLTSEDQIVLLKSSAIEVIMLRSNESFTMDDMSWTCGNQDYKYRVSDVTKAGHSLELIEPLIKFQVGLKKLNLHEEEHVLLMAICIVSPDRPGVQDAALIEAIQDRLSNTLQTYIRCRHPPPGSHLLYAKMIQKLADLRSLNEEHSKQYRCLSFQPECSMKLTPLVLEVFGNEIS
The data set can be described thus: Binding affinity to full length human VDR by Competitive binding assay.

The test system of a further data set is Mus musculus. The data set can be described thus: Effect on hypercalcemic activity in Swiss CD-1 mouse assessed as increase in serum calcium level at 0.3 microg/kg,ip using sesame oil as vehicle for 21 days on every other day by QuantiChom calcium assay. As to conditions: dose 0.3 µg/kg, time 21.0 day. Type of data set: functional. In a few lines: (§1)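 Groups of 5 male Swiss CD-1 mice given 0.3 μg/kg i.p. every other day for 21 days in sesame oil vehicle; sesame oil alone as control. Body weight recorded at day 21. Serum calcium measured at end of test by colorimetric calcium assay kit. Mean ± SD, n=5.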

A short description of data set [1]: Toxicity in Swiss CD-1 mouse assessed as body weight change at 0.3 microg/kg,ip using sesame oil as vehicle for 21 days on every other day. As to conditions: in vivo, 0.0003 mg/kg, 504 h, dose 0.3 µg/kg, time 21 day. Put shortly: as §1
The next data set has as its system HaCaT. The data set can be described thus: Induction of human HaCaT cells differentiation assessed as increase in formation of compact epithelioid islands at 0.1 microM incubated for 48 hrs by phase-contrast microscopy. Type of data set: functional, cell-based. In a few lines: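 HaCaT keratinocytes in charcoal-treated FCS medium treated 24 h after plating with compound at 10^-7 M in ethanol for 48 h. Ethanol-treated controls. Differentiation judged by phase-contrast microscopy, e.g. compact epithelioid island formation.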

A further data set relates to MCF7. The data set can be described thus: Upregulation of Cadherin-1 protein expression in human MCF7 cells at 0.1 uM incubated for 48 hrs by Western blot analysis. The data set is classed as functional, cell-based. Put shortly: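 MCF-7 cells in charcoal-stripped FCS medium treated with compound at 10^-7 M (ethanol vehicle) for 48 h. E-cadherin protein detected by Western blot with GAPDH as loading control; bands quantified by densitometry.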

Data set [2] concerns MDA-MB-231. Kind of data set: Antiproliferative activity against human MDA-MB-231 cells assessed as decrease in cell proliferation at 0.1 uM incubated for 48 hrs by MTT assay. Type of data set: functional, cell-based. In a few lines:
(§2)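 MDA-MB-231 cells seeded at 2 x 10^5 cells/well in medium with charcoal-treated FCS, then treated 24 h later with compound at 10^-7 M (ethanol vehicle) for 48 h, alone or together with cisplatin 25 μM. Read by MTT, DMSO solubilization, absorbance at 570 nm. Expressed as percent inhibition of proliferation relative to ethanol control normalized to 100%.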

Data set [3] deals with MDA-MB-231. The data set can be described thus: Antiproliferative activity against human MDA-MB-231 cells assessed as decrease in cell proliferation at 0.1 uM incubated for 48 hrs in presence of cisplatin by MTT assay. The data set is classed as functional, cell-based. Put shortly: as §2
The subject of data set [4] is MDA-MB-231. Kind of data set: Antiproliferative activity against human MDA-MB-231 cells cultured as 3D spheroids assessed as decrease in cell growth by measuring the sphere diameter at 0.1 uM incubated for 6 days by Phase-contrast microscopy. The data set is classed as functional, cell-based. As to conditions: time 6.0 day. In a few lines: (§3)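 3D culture: single-cell suspension of MDA-MB-231 (5x10^3 cells/100 μL) grown 4 days on a cell-repellent surface. Then treated 6 days with compound at 10^-7 M, given every other day, with or without cisplatin 25 μM. Ethanol control. Sphere growth quantified as relative units; mean ± SD.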

Data set [5] relates to MDA-MB-231. Kind of data set: Antiproliferative activity against human MDA-MB-231 cells cultured as 3D spheroids assessed as decrease in cell growth by measuring the sphere diameter at 0.1 uM incubated for 6 days in presence of cisplatin by Phase-contrast microscopy. The data set is classed as functional, cell-based. As to conditions: time 6.0 day. In a few lines:
as §3

Turning to `C=C1/C(=C\C=C(/CC)c2cccc(CCC#CCC(O)(C(F)(F)F)C(F)(F)F)c2)C[C@@H](O)C[C@@H]1O`, the concentration for half-maximal inhibition (IC50) on Vitamin D3 receptor stood at 4.64 nM. Also, the outcome in the data set on Mus musculus and in the data set with MDA-MB-231 [4] was inactive. Also, the Activity entry in data set [1] is on record as “Non-Toxic”. The result with HaCaT, in the data set on MCF7, in the data set on MDA-MB-231 [2], with MDA-MB-231 [3] and in the data set on MDA-MB-231 [5] was Active.
`C=C1/C(=C\C=C(/C)c2cccc(CCC#CCC(O)(C(F)(F)F)C(F)(F)F)c2)C[C@@H](O)C[C@@H]1O`: the concentration for half-maximal inhibition (IC50) at Vitamin D3 receptor came to 45.7 nM. The outcome with Mus musculus and in the data set on MDA-MB-231 [4] was inactive. Besides, the Activity entry in data set [1] was “Non-Toxic”. For the same molecule, the result with HaCaT, in the data set with MCF7, with MDA-MB-231 [2], in the data set with MDA-MB-231 [3] and with MDA-MB-231 [5] was Active.
As to `C=C1/C(=C\C=C2/CCC[C@]3(C)[C@@H]([C@H](C)CCCC(C)(C)O)CC[C@@H]23)C[C@@H](O)C[C@@H]1O` [CALCITRIOL], the result in the data set on Mus musculus, in the data set on HaCaT, in the data set with MCF7, in the data set with MDA-MB-231 [2], in the data set with MDA-MB-231 [3] and with MDA-MB-231 [5] was Active. Moreover, the Activity result in data set [1] is “Toxic”. Further, the outcome in the data set with MDA-MB-231 [4] was inactive.
`C=C1/C(=C\C=C(/CC)c2cccc(CCCCCC(O)(C(F)(F)F)C(F)(F)F)c2)C[C@@H](O)C[C@@H]1O` gave an IC50 on Vitamin D3 receptor of 2.91 nM. The result with Mus musculus and in the data set with MDA-MB-231 [4] was inactive. For the same molecule, in [1], the Activity entry is recorded as “Non-Toxic”. The result with HaCaT, in the data set with MCF7, in the data set with MDA-MB-231 [2], in the data set with MDA-MB-231 [3] and in the data set with MDA-MB-231 [5] was Active.
The molecule `C=C1/C(=C\C=C(/CC)c2cccc(CCC#CCC(C)(C)O)c2)C[C@@H](O)C[C@@H]1O` displayed a half-maximal inhibitory concentration (IC50) on Vitamin D3 receptor of 7.47 nM. Also, the result in the data set on Mus musculus and in the data set with MDA-MB-231 [4] was inactive. Further, in data set [1], the Activity result is reported as “Non-Toxic”. Further, the result in the data set with HaCaT, with MCF7, in the data set on MDA-MB-231 [2], in the data set with MDA-MB-231 [3] and with MDA-MB-231 [5] was Active.
